In brackets after ≈: the same amount, converted by molar mass.
Tests used:
Type in all cases: functional
[1] = tested on: Enterococcus faecalis; assay: Minimum inhibitory concentration (MIC) preventing growth of Streptococcus faecalis ATCC 10541
[2] = tested on: Bacillus cereus; assay: Minimum inhibitory concentration (MIC) preventing growth of Bacillus cereus
[3] = tested on: Bacillus subtilis; assay: Minimum inhibitory concentration (MIC) preventing growth of Bacillus subtilis
[4] = tested on: Staphylococcus aureus; assay: Efficacy on systemic infections after oral administration in mice was determined against […] HS-93
Outline: (§1)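 Mouse protection test using 4 groups of 10 mice. Mice were infected intraperitoneally with a bacterial suspension slightly above LD100. A single oral dose was given immediately after infection, with four doses, one per group, chosen from in vitro activity. Survival was scored after one week, and ED50 (total mg/kg protecting 50% of mice) was interpolated from group survival rates.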

[5] = tested on: Staphylococcus aureus; assay: Minimum inhibitory concentration (MIC) preventing growth of […]
[6] = tested on: Pseudomonas aeruginosa; assay: Efficacy on systemic infections after oral administration in mice was determined against Pseudomonas aeruginosa HS-116; outline: as §1
[7] = tested on: Escherichia coli; assay: Minimum inhibitory concentration (MIC)preventing growth of Escherichia coli
[8] = tested on: Staphylococcus epidermidis; assay: Minimum inhibitory concentration (MIC) preventing growth of Staphylococcus epidermidis
[9] = tested on: Pseudomonas aeruginosa; assay: Minimum inhibitory concentration (MIC)preventing growth of Pseudomonas aeruginosa
[10] = tested on: Morganella morganii; assay: Minimum inhibitory concentration (MIC) preventing growth of Morganella morganii
[11] = tested on: Klebsiella pneumoniae; assay: Minimum inhibitory concentration (MIC)preventing growth of Klebsiella pneumoniae
[12] = tested on: Escherichia coli; assay: Efficacy on systemic infections after oral administration in mice was determined against Escherichia coli HM-42; outline: as §1
[13] = tested on: Proteus vulgaris; assay: Minimum inhibitory concentration (MIC) preventing growth of Proteus vulgaris
[14] = tested on: Enterobacter cloacae; assay: Minimum inhibitory concentration (MIC)preventing growth of Enterobacter cloacae

MIC [1] | MIC [2] | MIC [3] | MIC [5] | MIC [7] | MIC [8] | MIC [9] | MIC [10] | MIC [11] | MIC [13] | MIC [14] | SMILES | ED50 [4] | ED50 [6] | ED50 [12]
1 µg/mL (≈ 2.65 µM) | 0.25 µg/mL (≈ 0.662 µM) | 0.06 µg/mL (≈ 0.159 µM) | 0.25 µg/mL (≈ 0.662 µM) | 0.12 µg/mL (≈ 0.318 µM) | 0.25 µg/mL (≈ 0.662 µM) | 2 µg/mL (≈ 5.3 µM) | 0.25 µg/mL (≈ 0.662 µM) | 0.25 µg/mL (≈ 0.662 µM) | 0.5 µg/mL (≈ 1.32 µM) | 0.12 µg/mL (≈ 0.318 µM) | CN(C)C1(C)CN(c2c(F)cc3c(=O)c(C(=O)O)cn(C4CC4)c3c2F)C1 | 7.4 mg/kg | 70.2 mg/kg | 1.4 mg/kg
2 µg/mL (≈ 4.96 µM) | 0.12 µg/mL (≈ 0.298 µM) | 0.12 µg/mL (≈ 0.298 µM) | 0.12 µg/mL (≈ 0.298 µM) | 0.25 µg/mL (≈ 0.62 µM) | 0.12 µg/mL (≈ 0.298 µM) | 2 µg/mL (≈ 4.96 µM) | 0.25 µg/mL (≈ 0.62 µM) | 0.015 µg/mL (≈ 0.0372 µM) | 1 µg/mL (≈ 2.48 µM) | 0.25 µg/mL (≈ 0.62 µM) | CC1(N)CN(c2c(F)cc3c(=O)c(C(=O)O)cn(-c4ccc(F)cc4)c3c2F)C1 | 10.9 mg/kg | 159 mg/kg | 3.2 mg/kg
0.5 µg/mL (≈ 1.49 µM) | 0.03 µg/mL (≈ 0.0892 µM) | 0.007 µg/mL (≈ 0.0208 µM) | 0.06 µg/mL (≈ 0.178 µM) | 0.06 µg/mL (≈ 0.178 µM) | 0.12 µg/mL (≈ 0.357 µM) | 2 µg/mL (≈ 5.95 µM) | 0.06 µg/mL (≈ 0.178 µM) | 0.007 µg/mL (≈ 0.0208 µM) | 0.06 µg/mL (≈ 0.178 µM) | 0.06 µg/mL (≈ 0.178 µM) | O=C(O)c1cn(C2CC2)c2c(F)c(N3CC(O)C3)c(F)cc2c1=O | 29.7 mg/kg | 61.3 mg/kg | 11.3 mg/kg
2 µg/mL (≈ 5.12 µM) | 0.25 µg/mL (≈ 0.64 µM) | 0.12 µg/mL (≈ 0.307 µM) | 0.25 µg/mL (≈ 0.64 µM) | 0.12 µg/mL (≈ 0.307 µM) | 0.25 µg/mL (≈ 0.64 µM) | 2 µg/mL (≈ 5.12 µM) | 0.25 µg/mL (≈ 0.64 µM) | 0.015 µg/mL (≈ 0.0384 µM) | 0.5 µg/mL (≈ 1.28 µM) | 0.12 µg/mL (≈ 0.307 µM) | NC1CN(c2nc3c(cc2F)c(=O)c(C(=O)O)cn3-c2ccc(F)cc2F)C1 | 5.3 mg/kg | 75.2 mg/kg | 1.5 mg/kg
0.25 µg/mL (≈ 0.714 µM) | 0.015 µg/mL (≈ 0.0428 µM) | 0.015 µg/mL (≈ 0.0428 µM) | 0.06 µg/mL (≈ 0.171 µM) | 0.015 µg/mL (≈ 0.0428 µM) | 0.12 µg/mL (≈ 0.343 µM) | 0.25 µg/mL (≈ 0.714 µM) | 0.015 µg/mL (≈ 0.0428 µM) | 0.015 µg/mL (≈ 0.0428 µM) | 0.06 µg/mL (≈ 0.171 µM) | 0.015 µg/mL (≈ 0.0428 µM) | Nc1c(F)c(N2CC(N)C2)c(F)c2c1c(=O)c(C(=O)O)cn2C1CC1 |  |  | 
1 µg/mL (≈ 2.76 µM) | 0.06 µg/mL (≈ 0.166 µM) | 0.015 µg/mL (≈ 0.0414 µM) | 0.12 µg/mL (≈ 0.331 µM) | 0.06 µg/mL (≈ 0.166 µM) | 0.12 µg/mL (≈ 0.331 µM) | 2 µg/mL (≈ 5.52 µM) | 0.25 µg/mL (≈ 0.69 µM) | 0.015 µg/mL (≈ 0.0414 µM) | 0.25 µg/mL (≈ 0.69 µM) | 0.12 µg/mL (≈ 0.331 µM) | CNC1(C)CN(c2nc3c(cc2F)c(=O)c(C(=O)O)cn3C(C)(C)C)C1 |  |  | 
1 µg/mL (≈ 2.55 µM) | 0.25 µg/mL (≈ 0.639 µM) | 0.12 µg/mL (≈ 0.307 µM) | 0.25 µg/mL (≈ 0.639 µM) | 0.25 µg/mL (≈ 0.639 µM) | 0.25 µg/mL (≈ 0.639 µM) | 2 µg/mL (≈ 5.11 µM) | 0.25 µg/mL (≈ 0.639 µM) | 0.25 µg/mL (≈ 0.639 µM) | 0.25 µg/mL (≈ 0.639 µM) | 0.25 µg/mL (≈ 0.639 µM) | CCNCC1(C)CN(c2c(F)cc3c(=O)c(C(=O)O)cn(C4CC4)c3c2F)C1 |  |  | 
0.5 µg/mL (≈ 1.32 µM) | 0.12 µg/mL (≈ 0.317 µM) | 0.03 µg/mL (≈ 0.0793 µM) | 0.12 µg/mL (≈ 0.317 µM) | 0.06 µg/mL (≈ 0.159 µM) | 0.06 µg/mL (≈ 0.159 µM) | 0.5 µg/mL (≈ 1.32 µM) | 0.06 µg/mL (≈ 0.159 µM) | 0.06 µg/mL (≈ 0.159 µM) | 0.12 µg/mL (≈ 0.317 µM) | 0.06 µg/mL (≈ 0.159 µM) | CC1(N)CN(c2c(F)cc3c(=O)c4c(=O)[nH]sc4n(C4CC4)c3c2F)C1 |  |  | 
1 µg/mL (≈ 3.01 µM) | 0.12 µg/mL (≈ 0.361 µM) | 0.06 µg/mL (≈ 0.181 µM) | 0.12 µg/mL (≈ 0.361 µM) | 0.25 µg/mL (≈ 0.752 µM) | 0.12 µg/mL (≈ 0.361 µM) | 2 µg/mL (≈ 6.02 µM) | 0.25 µg/mL (≈ 0.752 µM) | 0.06 µg/mL (≈ 0.181 µM) | 0.12 µg/mL (≈ 0.361 µM) | 0.12 µg/mL (≈ 0.361 µM) | CC1(O)CN(c2cc3c(cc2F)c(=O)c(C(=O)O)cn3C2CC2)C1 |  |  | 
0.5 µg/mL (≈ 1.28 µM) | 0.12 µg/mL (≈ 0.308 µM) | 0.06 µg/mL (≈ 0.154 µM) | 0.12 µg/mL (≈ 0.308 µM) | 0.06 µg/mL (≈ 0.154 µM) | 0.12 µg/mL (≈ 0.308 µM) | 2 µg/mL (≈ 5.14 µM) | 0.12 µg/mL (≈ 0.308 µM) | 0.12 µg/mL (≈ 0.308 µM) | 0.25 µg/mL (≈ 0.642 µM) | 0.06 µg/mL (≈ 0.154 µM) | O=C(O)c1cn(C2CC2)c2c(F)c(N3CC(N4CCCC4)C3)c(F)cc2c1=O |  |  | 
